# Tests used:
# [1] = target: T1, Calpain-1 catalytic subunit (Sus scrofa, UniProt P35750); assay: The compound was evaluated for inhibition of Calpain 1 from porcine erythrocytes; type: cell-based
# T1 sequence (P35750 whole entry): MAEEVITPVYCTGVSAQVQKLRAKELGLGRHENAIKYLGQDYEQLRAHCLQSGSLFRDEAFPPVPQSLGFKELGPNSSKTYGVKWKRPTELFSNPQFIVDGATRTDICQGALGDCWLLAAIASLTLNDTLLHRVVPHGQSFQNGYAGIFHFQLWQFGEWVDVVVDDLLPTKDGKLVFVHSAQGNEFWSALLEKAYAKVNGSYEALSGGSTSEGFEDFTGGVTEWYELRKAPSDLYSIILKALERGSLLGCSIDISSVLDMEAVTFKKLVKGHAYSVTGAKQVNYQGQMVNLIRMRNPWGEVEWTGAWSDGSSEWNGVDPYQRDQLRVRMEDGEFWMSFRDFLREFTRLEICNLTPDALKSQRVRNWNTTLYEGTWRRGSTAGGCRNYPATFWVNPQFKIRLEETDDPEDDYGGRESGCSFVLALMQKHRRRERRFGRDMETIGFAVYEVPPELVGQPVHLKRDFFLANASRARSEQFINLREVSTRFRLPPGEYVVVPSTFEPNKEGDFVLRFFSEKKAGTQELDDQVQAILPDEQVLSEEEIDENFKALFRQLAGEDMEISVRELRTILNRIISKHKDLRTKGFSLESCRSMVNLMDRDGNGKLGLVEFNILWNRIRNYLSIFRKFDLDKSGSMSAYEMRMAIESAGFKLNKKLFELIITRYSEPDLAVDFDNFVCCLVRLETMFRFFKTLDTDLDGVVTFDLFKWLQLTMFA
# Method in brief: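 Substrate was Suc-Leu-Tyr-AMC at two concentrations, inhibitor varied, and 5 mM CaCl2 started the reaction. Fluorescence increase (ex 370, em 440 nm) was read at ambient temperature. Ki came from Dixon plots of triplicate means.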
# [2] = Selectivity ratio of Ki values for cathepsin B inhibition by those for calpain I inhibition
# [3] = target: Cathepsin B (Homo sapiens, UniProt P07858); assay: The compound was evaluated for inhibition of cathepsin B from human liver
# Method in brief: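 Cathepsin B from human liver, assayed in 20 mM NaOAc pH 5.2, 0.5 mM DTT, 2% DMSO. Ki was obtained from Dixon plots (1/v versus inhibitor concentration, intersecting lines) using the average of triplicate assays.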
SMILES,Ki [1] [µM],Selectivity ratio [2],Ki [3] [µM]
CC(C)[C@@H]1C[C@@]1(NC(=O)OCc1ccccc1)C(=O)N[C@@H](Cc1ccccc1)C(=O)C(=O)NCCc1ccccc1,0.75,9,6.78
CC(C)[C@H]1C[C@@]1(NC(=O)OCc1ccccc1)C(=O)N[C@@H](Cc1ccccc1)C(=O)C(=O)NCCc1ccccc1,11.1,0.5,5.05
CC(C)[C@@H]1C[C@]1(NC(=O)OCc1ccccc1)C(=O)N[C@@H](Cc1ccccc1)C(=O)C(=O)NCCc1ccccc1,40,0.1,4.56
CC(C)[C@H]1C[C@]1(NC(=O)OCc1ccccc1)C(=O)N[C@@H](Cc1ccccc1)C(=O)C(=O)NCCc1ccccc1,6.15,0.2,1.26
CC(C)C[C@H](NC(=O)OCc1ccccc1)C(=O)N[C@@H](Cc1ccccc1)C(=O)C(=O)NCCc1ccccc1,0.07,4,0.3

# Reference: ChEMBL document CHEMBL1133486, “Synthesis and calpain inhibitory activity of alpha-ketoamides with 2,3-methanoleucine stereoisomers at the P2 position” (Bioorg Med Chem Lett, 2000)
